Compound activity as filed in PubChem BioAssay.
Mdm2-MdmX inh: inhibitors of human Mdm2-MdmX association, primary screen, cell-based, luminescence, split luciferase, SaOS-2, uHTS; Protein Mdm4 (Homo sapiens) + E3 ubiquitin-protein ligase Mdm2 (Homo sapiens), …; SaOS-2 split-luciferase Mdm2/MdmX complementation; inhibition, % at 8 µM; 330,000 compounds, 3% hits;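 active = inhibition of at least 50% at 8 µM in the primary screen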
Target sequence (O15151 whole entry, looked up): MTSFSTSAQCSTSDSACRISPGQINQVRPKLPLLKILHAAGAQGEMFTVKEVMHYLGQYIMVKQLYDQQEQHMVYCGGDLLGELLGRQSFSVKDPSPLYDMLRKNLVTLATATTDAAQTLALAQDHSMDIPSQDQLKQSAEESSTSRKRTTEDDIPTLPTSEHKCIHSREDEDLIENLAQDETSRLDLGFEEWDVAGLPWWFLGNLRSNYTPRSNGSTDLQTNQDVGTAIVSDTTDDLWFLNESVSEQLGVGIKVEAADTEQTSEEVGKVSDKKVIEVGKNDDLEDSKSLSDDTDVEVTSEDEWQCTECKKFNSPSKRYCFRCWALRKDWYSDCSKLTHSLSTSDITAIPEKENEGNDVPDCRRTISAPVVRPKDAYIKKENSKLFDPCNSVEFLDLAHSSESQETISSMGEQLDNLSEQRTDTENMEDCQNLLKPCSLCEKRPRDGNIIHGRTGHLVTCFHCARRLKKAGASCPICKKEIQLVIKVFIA
Target sequence (Q00987 whole entry, looked up): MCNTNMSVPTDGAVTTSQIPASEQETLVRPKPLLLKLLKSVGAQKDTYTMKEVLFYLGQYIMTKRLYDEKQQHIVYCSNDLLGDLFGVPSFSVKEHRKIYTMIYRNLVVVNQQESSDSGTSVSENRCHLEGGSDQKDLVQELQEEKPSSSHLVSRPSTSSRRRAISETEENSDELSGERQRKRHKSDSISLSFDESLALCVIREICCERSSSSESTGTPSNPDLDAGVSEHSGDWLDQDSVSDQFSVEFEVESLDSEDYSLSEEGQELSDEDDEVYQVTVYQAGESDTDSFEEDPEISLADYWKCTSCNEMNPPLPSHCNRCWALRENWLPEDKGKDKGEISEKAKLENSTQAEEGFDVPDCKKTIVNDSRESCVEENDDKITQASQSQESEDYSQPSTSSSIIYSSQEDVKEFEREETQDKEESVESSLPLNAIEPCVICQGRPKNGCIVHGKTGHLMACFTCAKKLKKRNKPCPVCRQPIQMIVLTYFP
Beta apoptosis: inhibitors of cytokine-induced beta cell apoptosis, primary screen, luminescence. protection from apoptosis, % (concentration not given with the values). INS-1E cytokine-induced death, ATP luminescence, 48 h; percent of positive-control rescue, neutral wells zero. 300,000 compounds, 0.8% hits;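 active = Every replicate reaches about 75%, or at least half do and their mean reaches it too, limit read from the data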;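 note: 0% = cytokine-treated negative control wells and 100% = positive control rescue; higher means more ATP so stronger rescue from cytokine killing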
T cruzi inh: inhibitors of intracellular T. cruzi growth, primary screen, luminescence, NIH3T3 host cells; AID 1885, 2009; 300,000 compounds, 1.4% hits; T. cruzi beta-gal in NIH3T3, 90 h; inhibition, % (concentration not given with the values);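 active = mean inhibition across valid replicates above about 55%, limit read from the data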;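 note: signal also drops with host cell toxicity which is not excluded here; 0% = plate median of DMSO wells and 100% = zero luminescence signal; higher percent means less beta-gal luminescence so fewer parasites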
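Assay system: NIH/3T3 host cells with β-galactosidase reporter T. cruzi; input: 5,000 host fibroblasts per well; compound: single 50 nL compound addition per well in DMSO; timing: ≥90 h infection period, 3 h prior cell attachment; measured by: GalScreen β-gal luminescence, detergent lysis, 60 min; evaluation: percent inhibition of parasite-derived β-gal signal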
CSC inhib: cancer stem cell viability inhibitors, primary screen, luminescence | cancer stem cell-like cells viability | inhibition, % at 7.5 µM | 300,000 compounds, 1.1% hits | AID 2717, 2010; in the data active = inhibition above about 75%; tested in HMLE shEcad cells
SKKanGAS inh: S. pyogenes SKKanGAS growth inhibitors in kanamycin, primary screen, streptokinase expression inhibitor project, SKKanGAS strain, BacTiter-Glo luminescence. 300,000 compounds, 1.3% hits. inhibition, % at 7.5 µM. 6 h;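 active = mean replicate score, as percent of positive control median, at least 50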;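 note: strain carries kanamycin resistance gene driven by streptokinase promoter and grows in 40 µg/ml kanamycin; loss of luminescence reflects streptokinase promoter inhibition or plain growth inhibition; 0% = median of DMSO wells and 100% = positive control at its reference dose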
Lmaj promast: Leishmania major promastigote growth inhibition, primary screen; Leishmania major promastigotes, resazurin fluorescence viability; inhibition, % at 10 µM; 200,000 compounds, 9% hits; AID 1063, 2008; in the data active = inhibition above about 50%;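 note: promastigotes grown with compound for 44 hours at 28 °C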
Mdm2-MdmX conf: Mdm2-MdmX complex disruptors, retested hits, confirmation, luminescence, single concentration; 10,000 compounds, 55% hits; AID 489028, 2010; shares compounds with Mdm2-MdmX inh; inhibition, % at 8 µM; Mdm2-MdmX binding, luminescent assay; in the data active = inhibition above about 40%
FLuc counter: full-length luciferase signal inhibition, confirmation, counter-screen for Mdm2/MdmX interaction inhibitor project, cell-based, single concentration, SaOS-2. shares compounds with Mdm2-MdmX inh. SaOS-2 full-length luciferase counterscreen, luminescence. inhibition, % at 8 µM. 6,200 compounds, 77% hits;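 active = mean inhibition at 8 µM reaching about 37%, which flags the compound as non-specific, limit read from the data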;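 note: p53-null SaOS-2 cells with luciferase driven by a doxycycline-inducible promoter; compound on cells about two nights before reading with doxycycline added after day one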
The depositor's hits bear a star; . = no result given. Hits are enriched below; roughly 9.4% of the tested compounds scored in any of these assays.

SMILES	Mdm2-MdmX inh	Beta apoptosis	T cruzi inh	CSC inhib	SKKanGAS inh	Lmaj promast	Mdm2-MdmX conf	FLuc counter
CCCN(CC(=O)Nc1ccccc1OC)C(=O)c1cc(-c2cccs2)nn1-c1ccccc1	10	-2	32	2	23	.	.	.
O=C(Nc1ccc(Oc2ncnc3cc(Cl)ccc23)nc1)c1cccs1	78*	54	1	0	7	.	73*	102*
O=C(C[C@@H]1C/C=C\CC[C@H](Cc2ccc(F)cc2)C(=O)OC[C@@H]2CCCN2C1=O)NCCO	13	-6	.	5	.	.	.	.
COC(=O)N1C(=O)[C@](c2ccc(Cl)cc2)(C(C)C)N1C(=O)OC	56*	0	-13	25	16	.	40	51*
Cc1noc(C)c1COc1cccc(C(=O)OCC(=O)N2CC(=O)Nc3ccccc32)c1	50*	16	15	54	-3	2	67*	59*
Cc1ccc(-n2c(=O)c3ccc(C(=O)NCc4ccco4)cc3n(Cc3ccccc3C#N)c2=O)cc1	29	.	3	.	0	-4	.	.
Cc1c(C(=O)Nc2ccc(S(=O)(=O)Nc3ncccn3)cc2)oc2ccc(Cl)cc12	12	-3	-5	5	24	.	.	.
Cc1cc(C)c(C)c(S(=O)(=O)N2CCC(C(=O)N3CC(C)CC(C)C3)CC2)c1C (stereo not given)	26	5	8	16	-5	.	.	.
Cc1ccc(S(=O)(=O)N2CCCCC2C(=O)Nc2ccc(N(C)C)cc2)cc1 (stereo not given)	-4	-5	.	-10	.	.	.	.
Cc1ccccc1NC(=O)Cc1nc(COC(=O)CCC(=O)c2ccccc2)cs1	16	-1	.	.	.	.	.	.
CCOc1ccc(NC(=O)Cc2c(C(=O)O)n(C)c3ccccc23)cc1	10	0	-22	-2	2	.	.	.
O=C(NC1c2ccccc2-c2ccccc21)N1CCOCC1	50*	0	3	-8	-5	-3	15	.
COc1ccc(NC(=O)c2cccs2)cc1OC	-1	-4	-6	4	-2	-1	.	.
CCOc1cc(/C=C/C(=O)Nc2ccc(C(=O)NCCN(CC)CC)cc2)ccc1OCC(C)C	94*	20	51	-11	5	53*	28	.
C=CS(=O)(=O)c1ccc(Oc2ccc(S(=O)(=O)C=C)cc2)cc1	100*	106*	51	-10	1	-7	100*	1
O=C(CSc1ncn[nH]1)N1N=C2/C(=C/c3ccccc3)CCCC2C1c1ccccc1 (stereo not given)	53*	-6	4	.	-5	6	19	.
O=C1CC2(CCN(C(=O)c3c(F)cccc3F)CC2)Oc2ccccc21	-3	-5	-10	-14	10	.	.	.
COc1ccc2cc3cc(C(=O)NCCN4CCN(c5ccccc5F)CC4)oc3nc2c1	57*	10	32	-9	17	27	14	.
CN(C)Cc1ccccc1Sc1ccccc1Br	-20	-6	5	10	0	18	.	.
C=CCNC(=O)CSc1nc2ccccc2c(=O)n1CCc1ccc(OC)c(OC)c1	-8	1	-6	-9	8	.	.	.
CC(C)Cn1c2c(c(=O)[nH]c1=O)C(C(F)(F)F)(C(F)(F)F)N=C(CCC1CCCCC1)N2	52*	39	33	7	24	80*	71*	52*
COc1ccc(-c2nc3ccccc3s2)cc1	.	.	.	.	.	0	.	.
C[C@@]12CCC3[C@@](CCC4[C@@]3(C)CCC[C@@]4(C)C(=O)Nc3ccc(Cl)cc3)(CC1=O)C2 (stereo not given in full)	31	5	.	7	.	.	.	.
O=NN1CCN(c2ccncc2S(=O)(=O)N2CCCCC2)CC1	3	.	-5	-6	0	.	.	.
Cc1ccc(-n2c(=O)[nH]c3c(C(N)=O)nc(C(C)C)nc32)cc1	11	1	4	1	16	.	.	.
SMILES	Mdm2-MdmX inh	Beta apoptosis	T cruzi inh	CSC inhib	SKKanGAS inh	Lmaj promast	Mdm2-MdmX conf	FLuc counter
Nc1ccc(C(=O)O)cc1[N+](=O)[O-]	-12	-6	-14	-11	-5	-10	.	.
O=C(C1CC1)N1c2ccccc2Sc2ccccc21	61*	1	-8	71	7	.	55*	75*
Clc1ccccc1/C=C/c1nc(-c2ccccn2)no1	66*	4	7	15	-12	.	54*	95*
Cc1cccc(/C(N)=N/OC(=O)c2ccoc2C)c1	94*	38	20	2	-6	.	47*	167*
COc1cc(OC)c(C(=O)/C=C/c2ccc(OCc3ccccc3)c(OC)c2)c(OC)c1	60*	.	28	.	7	.	22	.
O=C(Nc1ccc([N+](=O)[O-])cc1)Nc1ccc(Cl)cc1F	87*	108*	-8	-6	58*	-4	91*	73*
O=C(/C=C\c1cn(-c2ccccc2)nc1-c1ccccc1)Nc1nccs1	84*	48	8	11	5	-4	81*	29
COc1ccc(CNC(=O)C/C(C)=N/NC(=O)COc2ccc(C)cc2Br)cc1	57*	2	18	51	-5	-6	9	.
COc1ccc(-n2c(/C=C3\C(=O)N(C)c4ccccc43)nc3ccccc3c2=O)cc1	61*	-10	7	9	10	.	23	.
CCC(c1nnnn1Cc1ccco1)N(Cc1ccccc1OC)Cc1cc2cc(C)ccc2[nH]c1=O (stereo not given)	30	.	44	37	22	3	.	.
Cc1onc(-c2ccccc2Cl)c1C(=O)O/N=C(\N)c1ccccc1	100*	5	59*	41	7	.	92*	112*
COc1ccc(OC)c(S(=O)(=O)NCc2ccccn2)c1	11	-8	-1	0	0	.	.	.
CC(NC(=O)c1ccc(CS(C)(=O)=O)cc1)c1ccc(-c2ccccc2)cc1 (stereo not given)	52*	-2	17	-4	1	.	-2	.
CCOc1ccc(NC(=O)c2cc3cc4ccc(C)cc4nc3o2)cc1	26	2	12	-5	-15	2	.	.
